Test results from ChEMBL document CHEMBL1123335, “Synthesis and class III antiarrhythmic activity of (phenylbut-2-enyl)ammonium salts. Effect of conformation on activity” (J Med Chem, 1986).
Where “and” joins values, the source holds several entries; their conditions need not be identical. Identical values can stand only once.

How the values were obtained:
[1] = tested on: Canis familiaris; assay: Compound was evaluated for intraduodenal bioavailability in anesthetized dogs measured as mean blood pressure at a dose of 10/60 range; 13/23; assay type: ADME, organism-based, Canis lupus familiaris, Artery; settings: dog, in vivo
How it was run: (§1)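 Pentobarbital-anesthetized (30 mg/kg i.v.) dogs, 8–20 kg, either sex. Compound given intraduodenally as a 0.5% tragacanth suspension, usually as two doses, the second cumulative. HR, BP, FRP and conduction were measured at 15, 30 and 45 min postdose. Mean BP reported as % change from control, low dose/high dose, for each animal.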

[2] = species: Canis familiaris; assay: Intracellular electrophysiology in canine Purkinje fiber measured as maximum prolongation of APD95 observed at a dose of 10 uM; assay type: functional, Canis lupus familiaris
How it was run: (§2)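 Canine Purkinje fibers superfused at 37 ± 0.5 °C, pH 7.35–7.40 (95:5 O2/CO2), paced at 1.0 Hz (2-ms pulses, 2× diastolic threshold). Fibers stabilized up to 1 h. Intracellular microelectrode (3 M KCl) recording of APD95, 30 min exposure per concentration across 10^-8–10^-4 M. Value is concentration giving 20% APD95 prolongation, or maximum prolongation with its concentration.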

[3] = species: Canis familiaris; assay: Intracellular electrophysiology in canine Purkinje fiber measured as concentration that caused 20% prolongation of action potential duration (APD95); assay type: functional, Canis lupus familiaris; how it was run: as §2
[4] = species: Canis familiaris; assay: Intracellular electrophysiology in canine potential (Vmax) at a dose range.; assay type: functional; settings: Canis lupus familiaris
How it was run: (§3)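 Canine Purkinje fibers at 37 ± 0.5 °C, gassed 95:5 O2/CO2 (pH 7.35–7.40), stimulated at 1.0 Hz. Maximum upstroke velocity (Vmax) recorded by glass microelectrode after up to 1 h stabilization. Compounds tested at 10^-8–10^-4 M with 30 min exposure per concentration. Reported as maximum observed effect on Vmax and the concentration at which it occurred.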

[5] = tested on: Canis familiaris; assay: Compound was evaluated for intraduodenal bioavailability in anesthetized dogs measured as mean blood pressure at a dose of 10/30 range; 19/3; assay type: ADME, organism-based, Canis lupus familiaris, Artery; settings: dog, in vivo; how it was run: as §1
[6] = tested on: Canis familiaris; assay: Compound was evaluated for intraduodenal bioavailability in anesthetized dogs measured as mean blood pressure at a dose of 3 range; assay type: ADME, organism-based, Canis lupus familiaris, Artery; settings: dog, in vivo, other; how it was run: as §1
[7] = species: Canis familiaris; assay: Compound was evaluated for intracellular electrophysiology in canine Purkinje fiber measured as concentration that caused 20% prolongation of action potential duration (APD95) at a dose range of 0.1-10 uM; assay type: functional, Canis lupus familiaris; how it was run: as §2
[8] = species: Canis familiaris; assay: Compound was evaluated for intracellular electrophysiology in canine Purkinje fiber measured as concentration that caused 20% prolongation of action potential duration (APD95) at a dose range of 0.1-100 uM; assay type: functional, Canis lupus familiaris; how it was run: as §2
[9] = species: Canis familiaris; assay: Compound was evaluated for intracellular electrophysiology in canine Purkinje fiber measured as maximum prolongation of APD95 observed at 10 uM; assay type: functional, Canis lupus familiaris; how it was run: as §2
[10] = species: Canis familiaris; assay: Compound was evaluated for intracellular electrophysiology in canine Purkinje fiber measured as concentration that caused 20% prolongation of action potential duration (APD95) at a dose range of 0.01-100 uM; assay type: functional, Canis lupus familiaris; how it was run: as §2
[11] = species: Canis familiaris; assay: Compound was evaluated for intracellular electrophysiology in canine Purkinje fiber measured as maximum prolongation of APD95 observed at 1 uM; assay type: functional, Canis lupus familiaris; how it was run: as §2
[12] = species: Canis familiaris; assay: Concentration at which maximum observed effect on the action potential (Vmax) at a dose range of 0.1-100 uM occurred; 2/2; assay type: functional, Canis lupus familiaris
[13] = species: Canis familiaris; assay: Compound was evaluated for intracellular electrophysiology in canine potential (Vmax) at 100 uM; assay type: functional; settings: Canis lupus familiaris; how it was run: as §3
[14] = tested on: Canis familiaris; assay: In vivo antiarrhythmic efficacy in anesthetized dogs
[15] = species: Canis familiaris; assay: Compound was evaluated for intracellular electrophysiology in canine potential (Vmax) at a dose of 10 uM; assay type: functional, Canis lupus familiaris; how it was run: as §3
[16] = species: Canis familiaris; assay: Compound was evaluated for intracellular electrophysiology in canine potential (Vmax) at a dose of 1 uM; assay type: functional, Canis lupus familiaris; settings: at 1 µM
[17] = species: Canis familiaris; assay: Compound was evaluated for intracellular electrophysiology in canine potential (Vmax) at a dose range of 0.01-10 uM; assay type: functional; settings: Canis lupus familiaris; at 0.01 to 10 µM
How it was run: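 Isolated cardiac fibres superfused with bicarbonate/glucose salt solution gassed 95:5 O2/CO2 (pH 7.35–7.40), 37 ± 0.5 °C. Bipolar stimulation at 1.0 Hz with 2-ms square pulses at twice diastolic threshold. Intracellular recording with 3 M KCl glass microelectrodes after up to 1 h stabilization. Each concentration (10^-8–10^-4 M) applied for 30 min. Value is the maximum Vmax effect and the concentration at which it occurred, per study.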

[18] = tested on: Canis familiaris; assay: In vivo antiarrhythmic efficacy in anesthetized dogs; 2/3
[19] = tested on: Canis familiaris; assay: In vivo antiarrhythmic efficacy in anesthetized dogs; Inactive at 3 mg/kg
[20] = species: Canis familiaris; assay: Compound was evaluated for intracellular electrophysiology in canine Purkinje fiber measured as concentration that caused 20% prolongation of action potential duration (APD95) at a dose range of 0.01-10 uM; NR=Not reached; assay type: functional; settings: Canis lupus familiaris; how it was run: as §2
[21] = species: Canis familiaris; assay: Compound was evaluated for intracellular electrophysiology in canine potential (Vmax) at a dose of 100 uM; assay type: functional; settings: Canis lupus familiaris; how it was run: as §3
[22] = tested on: Canis familiaris; assay: Compound was evaluated for intraduodenal bioavailability in anesthetized dogs measured as mean blood pressure at a dose of 10/30 range; 8/49; assay type: ADME, organism-based, Canis lupus familiaris, Artery; settings: dog, in vivo; how it was run: as §1
[23] = tested on: Canis familiaris; assay: Compound was evaluated for intraduodenal bioavailability in anesthetized dogs measured as mean blood pressure at a dose of 10/30 range; 10/31; assay type: ADME, organism-based, Canis lupus familiaris, Artery; settings: dog, in vivo; how it was run: as §1
[24] = species: Canis familiaris; assay: Compound was evaluated for intracellular electrophysiology in canine potential (Vmax) at 10 uM; assay type: functional; settings: Canis lupus familiaris; how it was run: as §3
[25] = species: Canis familiaris; assay: Compound was evaluated for intracellular electrophysiology in canine uM; assay type: functional; settings: Canis lupus familiaris; how it was run: as §3
[26] = tested on: Canis familiaris; assay: Compound was evaluated for intraduodenal bioavailability in anesthetized dogs measured as mean blood pressure at a dose of 10/30 range; 2/16; assay type: ADME, organism-based, Canis lupus familiaris, Artery; settings: dog, in vivo; how it was run: as §1
[27] = species: Canis familiaris; assay: Compound was evaluated for intracellular electrophysiology in canine Purkinje fiber measured as maximum prolongation of APD95 observed at a dose range of 100 uM; assay type: functional, Canis lupus familiaris; how it was run: as §2
[28] = species: Canis familiaris; assay: Compound was evaluated for intracellular electrophysiology in canine potential (Vmax) at a dose range of 100 uM; assay type: functional; settings: Canis lupus familiaris; how it was run: as §3
[29] = tested on: Canis familiaris; assay: In vivo antiarrhythmic efficacy in anesthetized dogs; 2/2
[30] = tested on: Canis familiaris; assay: Compound was evaluated for intraduodenal bioavailability in anesthetized dogs measured as mean blood pressure at a dose of 10/30 range; 6/2; assay type: ADME, organism-based, Canis lupus familiaris, Artery; settings: dog, in vivo; how it was run: as §1
[31] = tested on: Canis familiaris; assay: Compound was evaluated for intraduodenal bioavailability in anesthetized dogs measured as mean blood pressure at a dose of 10/30 range; 8/8; assay type: ADME, organism-based, Canis lupus familiaris, Artery; settings: dog, in vivo; how it was run: as §1
[32] = species: Canis familiaris; assay: Compound was evaluated for intracellular electrophysiology in canine Purkinje fiber measured as maximum prolongation of APD95 observed at a dose of 1 uM; assay type: functional, Canis lupus familiaris; how it was run: as §2
[33] = species: Canis familiaris; assay: Compound was evaluated for intracellular electrophysiology in canine Purkinje fiber measured as concentration that caused 20% prolongation of action potential duration (APD95) at a dose range of 0.01-1 uM; assay type: functional, Canis lupus familiaris; how it was run: as §2

CCCCCCC[N+](CC)(CC)C/C=C\Cc1cccc(Cl)c1Cl.Cc1ccc(S(=O)(=O)[O-])cc1
Bioavailabiility [1]: 13% | APD95 [2]: 35% | C20 [3]: 2 µM | Vmax [4]: Minimal

CCN(CC)C/C(C)=C(/C)Cc1ccc([N+](=O)[O-])cc1.Cl
Bioavailabiility [5]: 19% | Bioavailabiility [6]: 9% | C20 [7]: 0.4 µM | C20 [8]: <0.1 µM | APD95 [9]: 66% and 55% | C20 [10]: 0.05 µM | Max APD95 [11]: 27% | Efficacy [12]: 2 | Vmax [13]: -28% and -52% | Effective dose [14]: 0.1 mg/kg and 0.3 mg/kg

CCCCCCC[N+](CC)(CC)CCCCc1ccc(Cl)cc1.O=P([O-])(O)O [CLOFILIUM PHOSPHATE]
APD95 [15]: 78% and 27% | APD95 [16]: 25% and 29% | APD95 [2]: 29% and 46% | C20 [3]: 2 µM | Vmax [17]: -21% | Effective dose [14]: 0.1 mg/kg | Efficacy [18]: 2 | Effective dose [19]: 0.5 mg/kg

CCCCCCC[N+](CC)(CC)C/C=C/Cc1ccc(Cl)cc1.Cc1ccc(S(=O)(=O)[O-])cc1
C20 [3]: <1 µM and 1.9 µM and 1.4 µM

CCN(CC)CC#CCc1ccc(Cl)cc1.Cl
APD95 [2]: -6% | C20 [20]: Not reached | Vmax [21]: -34%

C[N+](C)(C)C/C=C\Cc1ccc(Cl)cc1.[Cl-]
Bioavailabiility [22]: 8% | APD95 [2]: 43% | C20 [3]: 0.3 µM | Vmax [4]: Minimal

CCN(CC)C/C=C\Cc1ccc([N+](=O)[O-])cc1.Cl
Bioavailabiility [23]: 10% | APD95 [9]: 25% | C20 [3]: 0.9 µM | Vmax [24]: -13%

CC[N+](CC)(CC)CC#CCc1ccc(Cl)cc1.[I-]
APD95 [2]: 53% | C20 [3]: 0.3 µM | Vmax [25]: -6%

CCN(CC)C/C(C)=C(/C)Cc1ccc([N-]S(C)(=O)=O)cc1.[Na+]
Bioavailabiility [26]: 2% | APD95 [27]: 78% | C20 [3]: 2.2 µM | Vmax [28]: -13%

CCCCCCC[N+](CC)(CC)C/C=C\Cc1ccc(Cl)cc1.O=P([O-])(O)O
APD95 [2]: 28% and 29% and 23% | Effective dose [14]: 0.3 mg/kg | Efficacy [29]: 2

CCCCCCC[N+](CC)(CC)C/C=C\Cc1ccc(Br)cc1.O=P([O-])(O)O
C20 [3]: 5.7 µM | Vmax [4]: Minimal | Effective dose [14]: 1 mg/kg and 3 mg/kg | Efficacy [29]: 2

CCCCCCC[N+](CC)(CC)C/C=C\Cc1ccccc1Cl.[Cl-]
Bioavailabiility [30]: 6% | Bioavailabiility [31]: 8% | APD95 [2]: 16% | APD95 [32]: 72% | C20 [33]: <0.1 µM | C20 [20]: Not reached | Vmax [4]: Minimal | Efficacy [29]: 2

CCCCCCC[N+](CC)(CC)C/C=C\Cc1ccc(Cl)cc1.Cc1ccc(S(=O)(=O)[O-])cc1
APD95 [2]: 42% and 47% and 23%
